Test results published in the EternaBench riboswitch data.

Test system: MS2 coat protein
Assay: apparent Kd, MS2 coat protein; higher = weaker binding; RNA-MaP array; FMN 200 µM where present
Summary of the method: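 Stalled E. coli RNA polymerase produced the designs on Illumina sequencing-chip clusters. SNAP-549-labelled MS2 coat protein was added from 0.7 or 1.5 nM, doubling to 3 µM, without and then with constant ligand, in 100 mM Tris-HCl pH 7.5, 80 mM KCl, 4 mM MgCl2, BSA, DTT, yeast tRNA and Tween-20. The apparent Kd is the median of filtered per-cluster fits of green signal normalised to red-channel RNA signal and control-cluster median Fmax.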

[1] = designed as: OFF switch for flavin mononucleotide, no ligand
[2] = ligand present: flavin mononucleotide, designed as: OFF switch for flavin mononucleotide
[3] = designed as: ON switch for flavin mononucleotide, no ligand
[4] = ligand present: flavin mononucleotide, designed as: ON switch for flavin mononucleotide

Sequence	apparent Kd [1] [nM]	apparent Kd [2] [nM]	apparent Kd [3] [nM]	apparent Kd [4] [nM]
CAUGACAAAGGAUAUACAUGAGGAUCACCCAUGUGGUCAUGGAAGUACGUGUUCUCACGUAGAAGGUUGCAGGG	12.8	24.9		
GUAGCAUACCGAGGAUAUUCAUAUAAUAAGUAAACAUGAGGAUCACCCAUGUAGCGAGAGCCUUGGGAGAAGGCGGAAUGCUAC			337	58.1
UUCAGCGAUCAAGGAUAUCUAUAAACAUGAGGACAUGAGGAUCACCCAUGUUGAUCACCCAUGUAGGAGAAGGUGAACAUGAGG			81.8	29.8
CGAUAGGACAGAGGAUAUACACAUGAGGAUCACCCAUGUGAUUUCAACGCGAAAGCGCCAAACAUGUAGAAGGCUGUCCUAUCG	25.9	16.4		
GUAGCAUACCGAGGAUAUUCAGGGCGUGGAUAGACAUGAGGAUCACCCAUGUGGCGAAAGCCUAGGGAGAAGGCGGAAUGCUAC			26.9	17.6
AUACCUUAUGAGAAGGCGAUCAUGAAACAUGAUCGAGGAUAUCAUGUAAACAUGAGGAUCACCCAUGUAUGGGUAUUAUGGUAG			34	10.5
CACAACCAGGGAGGAUAUACAUGAGGAUCACCCAUGUUCGGCUCCCAUGCAGGAUGCCGUCCCGUGUAGAAGGCCCAGCGAUAG	9.91	32.2		
UGGGAGUCAGGAUAUACGAACAUGUCGCCAGAUGUCAAGGUACAUGAGGAUCACCCAUGUAGAAGGGACUAGAA	39.4	42.1		
UGUUUGUGACAGAAGGGCAUUUACAUGAGGAUCACCCAUGUUCAUCAUUGCAGGAUAUGUAUUUCAUGAGGAUCACCUAUGCUC			201	71.1
UAUUAGCUAGGAUAUACAUGAGGAUCACCCAUGUCACGGGUCCACUCAUCCUAUGCGUGUAGAAGGAGCGACCC	22.9	26.6		
GCGUCACAAUUAGAACCAAUACGAACAUGAGGAUCACCCAUGUAGGAUAUGCUAGAAGUUGAGUUGCAGAAGGACAUAUAACGC	12	10.9		
AUCAAGUGAGGAUAUGAUAAUACAACAAACAAACAUCUACAUCAGAAGGCACAUGAGGAUCACCCAUGUUAAUC	22.7	27.1		
CAGGUAGACUGAGGAUAUACACUAAACAGCUAGUCUAUCUAGCUGACCACAUGAGGAUCACCCAUGUAGAAGGCAGUCUGCCUG	18.1	39.2		
ACCGGGUGUCACGUAUUACCGACAUGAGGAUCACCCAUGUAGGAGGAUAUGCAGACCGACAUAAAGCAGAAGGCCUACGUUUUC	6.72	35.8		
GGAUAGGACAGAGGAUAUACGUGCUAGAGAUACUAGCAAAAUUUCCUCACAUGAGGAUCACCCAUGUAGAAGGCUGUCGUAUCG	15.3	334		
AAAACAUGAGGAUCACCCAUGUAAAGAACGGUUAAUAAAUGUGAGGAUAUACUAAAAUUUAGGUAGUAGAAGGCACUGGGUACA			24.1	25.7
CGGGUCAACAUGAGGAUCACCCAUGUACUGCUAAUGCAGUCACAGGAUAUCUUCGGUAGAUUAGAAGAGAAGGGUGAUGCCCAG			136	117
UACAUUACUUAGAAGGGAUAUAUAUAAUUUUAGUCAGGAUAUAGAUACAAUACAACAUGAGGACAUGAGGAUCACCCAUGUAUU			17.9	13.4
AAAGUGCAAGGAUAUAUAUGAAAAGUUACGAAAGUAACAAAACAUGAGGAUCACCCAUGUAGAAGGUGCACAAA	27.8	24.4		
ACAUGAGGAUCACCCAUGUAGAAUGAAGAAGGUAGAUAAUUGUGUUUCACCCAUGUACAUAAAUCUAAGGAUAUUCUAAUAAUU			12.3	7.35
UGAUAGGACAGAGGAUAUACGGAUAGGAUCUACUAUCUUCUUCAAAUAACAUGAGGAUCACCCAUGUAGAAGGCUGUCCUAUCU	15	33		
UGUAAGAUGCAGAAGGUGUUAGCUAGAGCUACGACAUGAGGAUCACCCAUGUACUAGAAACAGUACAAGGAUAUGCAUCUUACC			19.6	6.43
UGGUACAUCGCAGGAUAUCAUGUAGAUACAUGAGGAUCACCCAUGUCGAUGGAGACAUCGGAGAUUGAGAAGGGCGAUGUACCU			907	41.1
AAUAAACUCACAGGAUAUAGCAGAGAUCGCGUGAACUUACAGGCGACGAUGCUAGAAGGGUGACCACAUGAGGAUCACCCAUGU			673	120
UUAUUAAAUGUAGGAUAUGCAUAUUAUUAUUAUGCAGAAGGACAUGAGGAUCACCCAUGUAUAUUAUUAUUAUAUAUUAUAUAU	32.5	71.3		
CUCAUGUAAGGAUAUCAGUAGUAAAAAAAUAAAAUUACUACUGAGAAGGUACAUGAGGAUCACCCAUGUCCUUG	38.8	21.6		
UAAGGGUAAUGAGGAUAUAACGGGUGACAUGAGGAUCACCCAUGUGGUUUGUUAUGGUCGAGCCGUUAGAAGGCAUUGUAAGCA	1070	1120		
